Most compounds without a hit are left out; they make up all but 2.1% or so of the library.
dFosB act-1 = activators of delta FosB homodimer, primary screen, biochemical, fluorescence polarization, TAMRA-CDK5 oligo, single point; purified delta FosB; percent of positive-control signal above neutral wells; activation, % at 25 µM; hit rate 0.99% among 340,000;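 active = mean activation above about 17%, with every replicate also reaching it, limit read from the data, passing the limit was not always enough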
SR-BI DiI-HDL act = activators of SR-BI mediated DiI-HDL uptake, primary screen, ldlA[mSR-BI] CHO cells, DiI fluorescence; AID 504775, 2011; hit rate 0.096% among 320,000; 3 h; 100 = double the neutral-control signal; activation, % at 12.5 µM;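 active = mean replicate activation of at least 60% and every replicate at or above 60%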;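 note: 0% = median plate neutral-control signal and 100% = twice that signal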
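Material – SR-BI-overexpressing, LDLR-lacking CHO cells · Medium – BSA-supplemented, HEPES-buffered Ham's F12, pH 7.4 · Doses – single concentration · Times – compound with DiI-HDL co-incubation, 3 h at 37 °C · Measured by – bottom-read fluorescence, 550/595 nm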
PKA-R2B activ = activators of PKA-R2B holoenzyme, primary screen, biochemical, fluorescence polarization, Cy5-IP20, human | PKA-R2B holoenzyme dissociation; R2B truncated from residue 108, S112A mutant; 0% DMSO only, 100% 113 µM cGMP | hit rate 0.079% among 340,000 | AID 504700, 2011 | activation, % at 11.4 µM | cAMP-dependent protein kinase catalytic subunit beta (Homo sapiens) + cAMP-dependent …;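 active = activation above a cutoff set at the mean over all compounds plus 3 SD, cut at about 18% in these data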;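 note: higher means more holoenzyme dissociation and a rise in polarization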
PKA-R1A act = activators of PKA-R1A holoenzyme, primary screen, biochemical, fluorescence polarization, Cy5-IP20, bovine R1A, mouse PKAc. hit rate 0.083% among 340,000. cAMP-dependent protein kinase type I-alpha regulatory subunit (Bos taurus) + …. activation, % at 11.4 µM. PKA-R1A dissociation; scaled: DMSO 0%, 113 µM cGMP 100%;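 active = percent activation above the mean of all tested compounds plus 3 SD, cut at about 19% in these data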;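 note: higher means more PKAc released from R1A so a rise in polarization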
SR-BI DiI inh = inhibitors of SR-BI mediated HDL lipid uptake, primary screen, ldlA[mSR-BI] cells, fluorescence, single point; inhibition, % at 12.5 µM; ldlA[mSR-BI] CHO cells, DiI-HDL uptake fluorescence, 3 h; hit rate 0.96% among 320,000; Scavenger receptor class B member 1 (Mus musculus), Q61009;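 active = mean replicate inhibition of at least 70% and a set share of replicates each scoring 70 or more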;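 note: 0% = median of neutral control wells and 100% = median of positive control wells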
Target sequence (Q61009 whole entry, looked up): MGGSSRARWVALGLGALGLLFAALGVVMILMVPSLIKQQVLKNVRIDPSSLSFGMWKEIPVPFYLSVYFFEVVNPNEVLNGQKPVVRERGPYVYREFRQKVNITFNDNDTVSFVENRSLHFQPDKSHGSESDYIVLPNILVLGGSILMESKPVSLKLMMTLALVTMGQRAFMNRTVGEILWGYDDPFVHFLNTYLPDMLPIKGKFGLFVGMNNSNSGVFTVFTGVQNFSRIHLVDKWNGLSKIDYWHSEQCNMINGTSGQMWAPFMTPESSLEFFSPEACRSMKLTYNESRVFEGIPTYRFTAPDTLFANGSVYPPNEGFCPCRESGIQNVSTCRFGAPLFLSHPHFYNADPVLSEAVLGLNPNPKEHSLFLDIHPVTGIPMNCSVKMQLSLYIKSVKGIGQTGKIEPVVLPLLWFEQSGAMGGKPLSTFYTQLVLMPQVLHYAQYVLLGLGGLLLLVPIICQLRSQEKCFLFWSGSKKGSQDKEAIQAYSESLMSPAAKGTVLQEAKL
CDK5 inh = inhibitors of human CDK5/p35 kinase, primary screen, biochemical, single concentration | Cyclin-dependent kinase 5 (Homo sapiens) + Cyclin-dependent kinase 5 activator 1 (Homo … | Recombinant CDK5/p35, ADP-Glo luminescence, 60 min | inhibition, % at 10 µM | hit rate 0.01% among 330,000 | AID 488839, 2010;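 active = highest replicate inhibition of at least 50% and at least 75% of replicates reaching 50%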;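 note: plate controls were DMSO neutral control for no effect and GW8510 at 10 µM for full effect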
dFosB act-2 = activators of mouse delta FosB DNA binding, confirmation, biochemical, fluorescence polarization, TAMRA-CDK5 oligo, cherry-picked samples; shares compounds with dFosB act-1; purified delta FosB; normalised: neutral wells 0, positive control 100; activation, % at 24.9 µM; 2,400 tested, under 10 active; AID 588690, 2011;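 active = highest replicate activation at or above 34% and every replicate reaching that threshold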;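 note: higher polarization means more probe DNA bound by delta FosB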
* marks the source's active call; other numbers are inactive results; ? = inconclusive; / = no result given.

SMILES	dFosB act-1	SR-BI DiI-HDL act	PKA-R2B activ	PKA-R1A act	SR-BI DiI inh	CDK5 inh	dFosB act-2
O=C(NCc1ccc(Cl)cc1)C1CCN(C(=O)c2ccc(Cl)cc2)CC1	-1	2	-16	-9	-2	0	/
O=C1CC(=C2c3ccccc3-c3ccccc32)C(=O)N1CCCCN1CCN(c2ccccc2)CC1	33*	-9	0	1	9	1	3
CC(C)(C)c1cc(C(=O)N/N=C/c2cc3c(cc2Br)OCO3)n[nH]1	27*	-77	-6	-2	77*	/	4
COc1ccc(/C=N/NC(=O)c2cc3c(ccc4ccccc43)o2)cc1OC	77*	7	-4	-14	-7	1	5
Cc1ccc(Cn2c(=N)n(CC(=O)c3ccccc3)c3ccccc32)cc1	30*	-3	-1	-10	3	0	8
NC(=O)CC(NC(=O)c1ccccc1)c1ccc(NCCOc2ccccc2)c([N+](=O)[O-])c1 (configuration not stated)	26*	2	-14	-9	-2	-2	2
O=c1[nH]cnc2nc(-c3ccccc3)c(-c3ccccc3)nc12	-4	9	5	4	-9	-1	/
CCOC(=O)c1c(C)[nH]c(C(=O)OCC(=O)Nc2cc(C)c(Cl)cc2OC)c1C	45*	-23	1	-4	23	1	1
CCOc1ccccc1CNC(=O)C1CCN(c2nnc(C)c3c(C)n(-c4ccc(C)cc4)nc23)CC1	85*	-59	-5	-13	59	2	5
CCc1ccc(CNC(=O)C2CCCN(c3nnc(C)c4c(C)n(-c5ccccc5)nc34)C2)cc1 (configuration not stated)	31*	-32	-6	-5	32	1	?
CNC(=O)[C@@H]1CCC(=O)N1	0	14	-2	-6	-14	0	/
COc1ccc(CNC(=O)CCCCCNc2nc(=S)[nH]c3ccccc23)cc1	39*	-18	0	-6	18	-3	2
O=C(COC(=O)/C=C/c1cccc(Br)c1)NCc1cccs1	46*	15	-18	0	-15	0	3
Cc1ccc(-c2cc(C(=O)NCc3ccc4c(c3)OCO4)[nH]n2)c(O)c1C	21*	6	0	-6	-6	-2	-2
Cc1ccc(-c2nc(NC(=O)CSc3nnc(C)s3)ns2)cc1	27*	5	9	-7	-5	1	-10
CCOc1cc(/C=N\Nc2nc(Nc3ccccc3)nc(N3CCOCC3)n2)ccc1OC(=O)c1ccco1	48*	-34	-6	5	34	-1	-2
Cc1ccc(NC(=O)c2ccc(=O)n(CC(=O)Nc3ccccc3)n2)cc1	15	3	0	8	-3	0	/
CN1C(=O)N(CC(=O)c2ccc3c(c2)OCO3)C(=O)C12CCCCC2	/	/	-2	-2	/	/	/
O=C(CSc1ccc(-c2nc3ccccc3[nH]2)cn1)Nc1ccc(S(=O)(=O)NC2CC2)cc1	-7	-35	2	4	35	-2	/
O=C(c1ccc(Br)cc1)N1CCC2(CC1)NCCc1[nH]cnc12	-1	8	-16	1	-8	/	/
OCC[C@@H]1C[C@@H](O)[C@H](O)[C@]2(CCc3ccccc3CO2)O1	-1	8	-1	-6	-8	-1	/
Cc1ccc2nc(-c3ccc(SCC(=O)Nc4ccc5c(c4)OCCO5)nc3)[nH]c2c1	50*	/	-9	-5	/	1	-5
CS(=O)(=O)c1cccc(C(=O)Nc2ccc(-c3nc4ccccc4[nH]3)cc2)c1	37*	-43	-10	-5	43	-3	8
O=C(Cn1nnc(-c2ccccc2)n1)Nc1cccc(S(=O)(=O)N2CCOCC2)c1	-4	-14	3	10	14	0	/
Nc1c(N(CCC2=CCCCC2)C(=O)COc2ccc(F)cc2Cl)c(=O)[nH]c(=O)n1Cc1ccccc1	29*	-29	-5	5	29	0	1
SMILES	dFosB act-1	SR-BI DiI-HDL act	PKA-R2B activ	PKA-R1A act	SR-BI DiI inh	CDK5 inh	dFosB act-2
Clc1ccc2c(NCc3ccccn3)ccnc2c1	-4	7	-13	-14	-7	0	/
O=C(Nc1nc2c(s1)CCCC2)c1cc(-c2ccccc2)nc2ccccc12	-2	-39	5	-15	39	0	/
O=C(Nc1nc2ccc(F)cc2s1)c1ccc(N2CCCC2=O)cc1	25*	-36	10	-22	36	2	0
CSCC[C@H](NC(=O)[C@H](Cc1ccccc1)n1c(=O)[nH]c2ccccc2c1=O)C(=O)N[C@@H](Cc1ccccc1)C(=O)O	4	15	1	0	-15	0	/
Cc1c(NC(=O)c2nn3c(C(F)(F)F)cc(-c4ccccc4)nc3c2Cl)c(=O)n(-c2ccccc2)n1C	-6	-29	2	-14	29	1	/
O=S1(=O)N=C(Nc2ccc(S(=O)(=O)N3CCCCC3)cc2)c2ccccc21	47*	20	13	16	-20	0	0
Cc1cccc(C)c1NC(=O)CCCn1nc(C)c2c(C)n(-c3ccccc3)nc2c1=O	19*	-41	0	-6	41	1	1
Cc1sc(NC(=O)Cn2c(=O)oc3ccccc32)nc1-c1ccc(Cl)cc1	40*	-9	0	2	9	0	6
CCOC(=O)C1=C(Nc2ccc(C)cc2)CC(C)(O)C(C(=O)OCC)C1c1ccccc1 (configuration not stated)	-11	-10	8	5	10	-1	/
COc1cc2c(cc1OC)-c1cc3ccc(OC)c(OC)c3c[n+]1CC2	28*	-12	-3	1	12	1	-3
CC(=O)NC(=S)Nc1ccc(NC(=O)COc2ccc(Cl)cc2Cl)cc1	73*	-32	4	-3	32	0	-7
CCN1CCN(Cc2nnc(-c3ccccc3)o2)CC1	6	0	-5	1	0	1	/
Cc1onc(-c2ccccc2Cl)c1C(=O)OCC(=O)N1CCCCC1	-2	-7	-2	-4	7	1	/
